Test results taken from ChEMBL document CHEMBL1156869, “Selective inhibitors of the JMJD2 histone demethylases: combined nondenaturing mass spectrometric screening and crystallographic approaches” (J Med Chem, 2010).
pIC50: −log10 of the molar value. Active and inactive are the calls of the source. The rule behind the calls is not given here.

Columns and labels:
[1] = Inhibition of JMJD2E by FDH coupled assay
Outline: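 Formaldehyde dehydrogenase-coupled demethylation assay with initial rates from NADH production. IC50 determined from these rates; detection limit about 1 μM IC50.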

[2] = Binding to JMJD2E by nondenaturing ESI-MS, ratio of JMJD2E-inhibitor complex to free JMJD2E
[3] = Inhibition of JMJD2E by ESI-MS binding assay
Outline: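 Nondenaturing ESI-MS binding: His-tagged JMJD2E desalted into 15 mM ammonium acetate pH 7.5. Protein (15 μM) mixed with 1 equiv Fe(II) and 1 equiv inhibitor, incubated 30 min at 37 °C, then analysed on a Q-TOF by nanospray. Read-out: ratio of JMJD2E–inhibitor complex to free JMJD2E.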

[4] = Inhibition of JMJD2E by MALDI-TOF assay
[5] = target: T1, Lysine-specific demethylase 4A (Homo sapiens, UniProt O75164); experiment: Inhibition of JMJD2A by MALDI-TOF assay
T1 sequence (O75164 whole entry): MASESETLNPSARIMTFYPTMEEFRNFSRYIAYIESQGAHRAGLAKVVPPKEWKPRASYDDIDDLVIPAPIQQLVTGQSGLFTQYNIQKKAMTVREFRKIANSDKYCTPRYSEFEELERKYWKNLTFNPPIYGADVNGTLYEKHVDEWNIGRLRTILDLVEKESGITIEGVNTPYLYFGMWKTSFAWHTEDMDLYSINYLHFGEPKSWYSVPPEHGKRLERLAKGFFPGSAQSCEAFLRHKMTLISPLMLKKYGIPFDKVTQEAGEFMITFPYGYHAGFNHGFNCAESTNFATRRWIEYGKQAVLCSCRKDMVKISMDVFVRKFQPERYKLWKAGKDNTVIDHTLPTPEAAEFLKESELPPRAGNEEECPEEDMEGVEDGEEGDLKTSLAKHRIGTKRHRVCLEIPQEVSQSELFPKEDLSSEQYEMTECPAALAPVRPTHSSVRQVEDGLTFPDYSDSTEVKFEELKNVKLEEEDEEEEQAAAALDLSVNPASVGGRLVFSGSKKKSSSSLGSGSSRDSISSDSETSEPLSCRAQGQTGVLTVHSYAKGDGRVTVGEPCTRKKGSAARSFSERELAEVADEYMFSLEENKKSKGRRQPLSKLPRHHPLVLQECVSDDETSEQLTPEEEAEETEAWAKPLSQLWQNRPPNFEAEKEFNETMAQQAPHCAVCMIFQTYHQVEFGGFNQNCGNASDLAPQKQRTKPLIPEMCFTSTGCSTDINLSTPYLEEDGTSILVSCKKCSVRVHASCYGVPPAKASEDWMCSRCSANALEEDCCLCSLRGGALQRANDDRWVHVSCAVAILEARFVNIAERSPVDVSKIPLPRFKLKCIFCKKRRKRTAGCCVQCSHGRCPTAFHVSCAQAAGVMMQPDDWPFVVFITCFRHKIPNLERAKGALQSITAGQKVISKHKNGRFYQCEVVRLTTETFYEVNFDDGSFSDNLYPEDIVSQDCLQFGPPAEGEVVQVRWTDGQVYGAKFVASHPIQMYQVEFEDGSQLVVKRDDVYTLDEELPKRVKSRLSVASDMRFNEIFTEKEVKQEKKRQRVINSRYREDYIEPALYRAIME
Outline: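 Reaction started with 2OG (10 μM) and ARKme3STGGK peptide (10 μM), then 30 min at 37 °C. Quenched with methanol. MALDI-TOF methylation-state intensities gave % demethylation; IC50 from concentration variation.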

Homo sapiens = species on record: Homo sapiens; experiment: Inhibition of human […] by CODD biochemical assay

SMILES	pIC50 [1]	Ratio [2]	Activity [3]	pIC50 [4]	pIC50 [5]	Activity (Homo sapiens)
O=C(O)C(=O)N[C@H](Cc1ccc(OCCCN2C(=O)c3ccccc3C2=O)cc1)C(=O)O	3.49	0.9	Active			
O=C(O)C(=O)N[C@H](Cc1ccc(OCc2ccccc2[N+](=O)[O-])cc1)C(=O)O	4.83	3.1	Active			
O=C(Cc1ccc(Cl)cc1)Oc1ccc(C[C@@H](NC(=O)C(=O)O)C(=O)O)cc1			Active			
O=C(O)C(=O)N[C@H](Cc1ccc(OS(=O)(=O)c2ccc(Br)cc2)cc1)C(=O)O	5.27		Active	4.68	4.92	inactive
O=C(O)C(=O)N[C@H](Cc1ccc(OCC(=O)c2ccc(N3CCCC3)cc2)cc1)C(=O)O	4.83	2	Active	4.23	4.89	
O=C(O)C(=O)N[C@H](Cc1ccc(OC(=O)N2CCOCC2)cc1)C(=O)O			Active			
O=C(O)C(=O)N[C@H](Cc1ccc(OC(=O)c2cc3ccccc3s2)cc1)C(=O)O			Active			
CCC(C(=O)Oc1ccc(C[C@@H](NC(=O)C(=O)O)C(=O)O)cc1)c1ccccc1 (some centres not stated)			Active			
CC(C)(C)C(=O)COc1ccc(C[C@@H](NC(=O)C(=O)O)C(=O)O)cc1	3.73	0.9	Active			
Cc1noc(C)c1S(=O)(=O)Oc1ccc(C[C@@H](NC(=O)C(=O)O)C(=O)O)cc1	4.08	1	Active			
Cc1noc(C)c1C(=O)Oc1ccc(C[C@@H](NC(=O)C(=O)O)C(=O)O)cc1			Active			
CC(C)(C)c1ccc(S(=O)(=O)Oc2ccc(C[C@@H](NC(=O)C(=O)O)C(=O)O)cc2)cc1	5.07		Active	4.21	4.89	inactive
O=C(O)C(=O)N[C@H](Cc1ccc(OC(=O)c2cnn(-c3ccc(Cl)cc3)c2C(F)(F)F)cc1)C(=O)O			Active			
O=C(O)C(=O)N[C@H](Cc1ccc(OC(=O)C2CCCCC2)cc1)C(=O)O			Active			
O=C(O)C(=O)N[C@H](Cc1ccc(OC(=O)c2cccs2)cc1)C(=O)O			Active			
O=C(O)C(=O)N[C@H](Cc1ccc(OCc2ccccc2)cc1)C(=O)O	4.43	1.7	Active	4.12		
O=C(O)C(=O)N[C@H](Cc1ccc(OC(=O)c2ccco2)cc1)C(=O)O	4.70	3.5	Active			
CC(C)CC(=O)Oc1ccc(C[C@@H](NC(=O)C(=O)O)C(=O)O)cc1			Active			
O=C(Cc1ccccc1)Oc1ccc(C[C@@H](NC(=O)C(=O)O)C(=O)O)cc1			Active			
O=C(O)C(=O)N[C@H](Cc1ccc(OCc2ccccc2F)cc1)C(=O)O	4.78	3.6	Active	4.60	5.00	
O=C(O)C(=O)N[C@H](Cc1ccc(OS(=O)(=O)c2ccccc2)cc1)C(=O)O	4.83	5.7	Active			
O=C(O)C(=O)N[C@H](Cc1ccc(OS(=O)(=O)c2ccc(F)cc2)cc1)C(=O)O	4.93		Active	4.42	4.70	inactive
